From ChEMBL document CHEMBL1131058, “Studies on quinazolines and 1,2,4-benzothiadiazine 1,1-dioxides. 8.1, 2 synthesis and pharmacological evaluation of tricyclic fused quinazolines and 1,2,4-benzothiadiazine 1,1-dioxides as potential alpha1-adrenoceptor antagonists” (J Med Chem, 1998)

Assays:
[1] = target: T1, Serotonin 1 (5-HT1) receptor (Rattus norvegicus, UniProt P28564+P30940+P19327+P28565); experiment: Compound is evaluated for binding affinity towards 5-hydroxytryptamine 1 receptor using [3H]5-HT in rat brain cortex at 10 uM; format: tissue-based
Summary of the method: (§1)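 Single-concentration screen at 10 µM in contract radioligand binding assays. Records whether inhibition of specific radioligand binding stayed below 50%.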

[2] = target: Sigma 2 receptor; experiment: Binding affinity towards Sigma 2 receptor using [3H]ifenprodil in rat brain at 10 uM; format: tissue-based; summary of the method: as §1
[3] = target: T2, D(2) dopamine receptor (Homo sapiens, UniProt P14416); experiment: Compound is evaluated for binding affinity towards Dopamine receptor D2 using [3H]spiperone in CHO cells; format: cell-based
Summary of the method: (§2)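 Contract radioligand competition binding. Sources: 5-HT1 and 5-HT1A in rat brain cortex; 5-HT2 and σ2 in rat brain; σ in guinea pig brain; D2, rhD2 and rhD3 in CHO cells with [³H]spiperone; H1 in guinea pig lung with [³H]pyrilamine. Inhibition constants reported; no constant given where inhibition at 10 µM was below 50%.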

[4] = target: T3, Adrenergic receptor alpha-1 (Rattus norvegicus, UniProt P15823+P23944+P43140); experiment: Binding affinity towards Alpha-1 adrenergic receptor measured by displacement of [3H]prazosin from rat brain cortex membranes; format: cell membranes, Membrane
T3 sequence (P15823 whole entry): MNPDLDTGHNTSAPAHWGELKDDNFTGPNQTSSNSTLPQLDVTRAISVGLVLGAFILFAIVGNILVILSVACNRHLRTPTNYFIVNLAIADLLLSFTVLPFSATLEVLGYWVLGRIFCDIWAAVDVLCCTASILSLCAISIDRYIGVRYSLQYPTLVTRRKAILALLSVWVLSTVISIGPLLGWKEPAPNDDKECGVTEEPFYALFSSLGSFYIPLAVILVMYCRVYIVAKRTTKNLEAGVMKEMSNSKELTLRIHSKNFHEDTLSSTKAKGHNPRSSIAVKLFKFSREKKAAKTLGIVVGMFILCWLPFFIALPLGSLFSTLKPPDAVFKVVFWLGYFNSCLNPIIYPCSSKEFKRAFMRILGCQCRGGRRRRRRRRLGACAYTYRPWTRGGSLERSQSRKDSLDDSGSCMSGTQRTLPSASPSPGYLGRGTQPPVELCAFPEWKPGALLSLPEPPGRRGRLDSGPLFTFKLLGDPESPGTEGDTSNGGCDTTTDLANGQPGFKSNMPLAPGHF
T3 sequence (P23944 whole entry): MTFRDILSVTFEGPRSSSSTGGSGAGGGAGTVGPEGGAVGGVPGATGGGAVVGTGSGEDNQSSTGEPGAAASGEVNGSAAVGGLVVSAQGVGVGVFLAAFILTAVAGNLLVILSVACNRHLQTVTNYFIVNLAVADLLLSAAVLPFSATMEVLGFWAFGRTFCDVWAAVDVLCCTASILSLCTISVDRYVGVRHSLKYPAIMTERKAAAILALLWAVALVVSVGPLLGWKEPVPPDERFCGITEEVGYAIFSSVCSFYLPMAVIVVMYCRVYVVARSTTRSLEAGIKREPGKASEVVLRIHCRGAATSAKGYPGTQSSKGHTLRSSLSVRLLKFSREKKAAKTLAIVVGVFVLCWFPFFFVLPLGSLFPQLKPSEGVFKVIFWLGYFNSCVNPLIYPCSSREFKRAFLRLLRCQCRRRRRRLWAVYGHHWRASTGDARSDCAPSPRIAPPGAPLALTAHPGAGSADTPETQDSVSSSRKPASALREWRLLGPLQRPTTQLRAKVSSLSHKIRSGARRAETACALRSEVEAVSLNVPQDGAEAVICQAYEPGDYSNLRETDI
T3 sequence (P43140 whole entry): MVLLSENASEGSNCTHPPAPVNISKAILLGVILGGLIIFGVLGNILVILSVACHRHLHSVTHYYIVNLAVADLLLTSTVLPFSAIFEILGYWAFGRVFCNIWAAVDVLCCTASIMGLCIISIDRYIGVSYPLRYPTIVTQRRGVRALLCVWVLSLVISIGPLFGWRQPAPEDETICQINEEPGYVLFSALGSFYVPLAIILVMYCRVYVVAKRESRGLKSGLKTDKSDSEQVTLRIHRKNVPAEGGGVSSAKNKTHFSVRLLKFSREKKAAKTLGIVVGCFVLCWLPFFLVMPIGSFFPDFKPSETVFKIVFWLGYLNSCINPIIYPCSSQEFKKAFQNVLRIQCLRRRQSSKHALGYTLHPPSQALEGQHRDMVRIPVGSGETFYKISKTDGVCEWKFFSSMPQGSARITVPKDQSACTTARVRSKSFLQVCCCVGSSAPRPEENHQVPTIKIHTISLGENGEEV
Summary of the method: (§3)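 Triplicate competition binding against 0.2-0.25 nM [³H]prazosin in Tris buffer pH 7.4, 30 min at room temperature. Competitor range 0.1-200 nM. Nonspecific binding defined with 10 µM phentolamine. Reaction stopped by GF/B filtration with two cold Tris washes. Membrane protein 300-400 µg per assay. Ki calculated from the data; mean ± SEM of 3-6 experiments.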

[5] = target: Alpha-2A adrenergic receptor (Homo sapiens) (UniProt P08913); experiment: Compound is evaluated for binding affinity towards Alpha-2A adrenergic receptor using [3H]MK912 at 10 uM
[6] = target: T2, D(2) dopamine receptor; experiment: Compound is evaluated for binding affinity towards Dopamine receptor D2 using [3H]-spiperone in CHO cells at 10 uM; format: cell-based
[7] = target: T3, Adrenergic receptor alpha-1; experiment: Compound is evaluated for binding affinity towards Alpha-1 adrenergic receptor in rat brain cortex membrane; format: cell membranes; summary of the method: as §3
[8] = target: Sodium channel alpha subunits; brain (Types I, II, III) (Rattus norvegicus) (UniProt P04775+P04774+P08104); experiment: Displacement of [3H]batrachotoxin from rat brain sodium channel at 10 uM; format: tissue-based
Summary of the method: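 Radioligand competition binding was done by an outside contract lab (Pan Lab). Inhibition constants (Ki) were derived from displacement of the stated tritiated ligand. Each compound was tested at 10 µM. Where inhibition at that concentration stayed below 50%, no Ki was reported.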

[9] = target: T1, Serotonin 1 (5-HT1) receptor; experiment: Compound is evaluated for binding affinity towards 5-hydroxytryptamine 1 receptor using [3H]5-HT in rat brain cortex; format: tissue-based; summary of the method: as §2
[10] = target: D(3) dopamine receptor (Homo sapiens, UniProt P35462); experiment: Compound is evaluated for binding affinity towards recombinant human Dopamine receptor D3 using [3H]spiperone in CHO cells; format: cell-based; summary of the method: as §2
[11] = target: Histamine H1 receptor (Cavia porcellus, UniProt P31389); experiment: Compound is evaluated for binding affinity towards Histamine H1 receptor using [3H]pyrilamine in guinea pig lung; format: tissue-based; summary of the method: as §2
Sequence of Histamine H1 receptor (P31389 whole entry): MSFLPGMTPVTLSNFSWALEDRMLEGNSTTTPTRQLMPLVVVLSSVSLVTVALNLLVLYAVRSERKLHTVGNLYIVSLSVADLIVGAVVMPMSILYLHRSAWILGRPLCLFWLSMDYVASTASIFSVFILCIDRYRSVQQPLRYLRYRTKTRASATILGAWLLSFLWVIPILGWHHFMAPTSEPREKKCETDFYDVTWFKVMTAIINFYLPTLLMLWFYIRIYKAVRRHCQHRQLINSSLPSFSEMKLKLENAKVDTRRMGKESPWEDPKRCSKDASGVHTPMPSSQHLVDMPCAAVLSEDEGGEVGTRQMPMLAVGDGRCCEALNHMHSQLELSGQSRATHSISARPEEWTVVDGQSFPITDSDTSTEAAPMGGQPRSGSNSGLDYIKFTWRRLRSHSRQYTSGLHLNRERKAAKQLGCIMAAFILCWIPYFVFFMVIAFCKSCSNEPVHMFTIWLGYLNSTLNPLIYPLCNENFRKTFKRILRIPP

T2 sequence (P14416 whole entry): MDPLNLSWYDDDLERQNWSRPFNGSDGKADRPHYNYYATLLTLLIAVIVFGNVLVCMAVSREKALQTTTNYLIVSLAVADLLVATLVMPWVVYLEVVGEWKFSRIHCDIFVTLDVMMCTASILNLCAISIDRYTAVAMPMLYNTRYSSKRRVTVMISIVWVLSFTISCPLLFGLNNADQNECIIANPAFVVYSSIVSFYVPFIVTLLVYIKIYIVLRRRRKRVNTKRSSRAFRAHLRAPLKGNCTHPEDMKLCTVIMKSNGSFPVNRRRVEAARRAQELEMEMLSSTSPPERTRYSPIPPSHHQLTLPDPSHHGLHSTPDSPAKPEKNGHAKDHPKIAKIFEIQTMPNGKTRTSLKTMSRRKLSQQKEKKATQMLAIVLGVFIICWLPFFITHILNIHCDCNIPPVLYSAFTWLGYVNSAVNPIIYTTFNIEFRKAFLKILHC
Sequence of D(3) dopamine receptor (P35462 whole entry): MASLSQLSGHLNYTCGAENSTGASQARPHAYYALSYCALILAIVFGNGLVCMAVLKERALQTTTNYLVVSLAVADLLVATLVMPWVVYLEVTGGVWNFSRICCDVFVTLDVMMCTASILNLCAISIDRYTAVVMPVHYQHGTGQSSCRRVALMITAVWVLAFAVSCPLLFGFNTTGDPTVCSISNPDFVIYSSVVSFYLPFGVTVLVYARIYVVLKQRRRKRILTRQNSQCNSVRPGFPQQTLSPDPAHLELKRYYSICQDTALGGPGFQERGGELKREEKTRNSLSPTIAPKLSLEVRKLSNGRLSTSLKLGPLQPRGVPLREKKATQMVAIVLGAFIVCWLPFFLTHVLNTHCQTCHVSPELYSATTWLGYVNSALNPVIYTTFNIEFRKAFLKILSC
Sequence of Alpha-2A adrenergic receptor (Homo sapiens) (P08913 whole entry): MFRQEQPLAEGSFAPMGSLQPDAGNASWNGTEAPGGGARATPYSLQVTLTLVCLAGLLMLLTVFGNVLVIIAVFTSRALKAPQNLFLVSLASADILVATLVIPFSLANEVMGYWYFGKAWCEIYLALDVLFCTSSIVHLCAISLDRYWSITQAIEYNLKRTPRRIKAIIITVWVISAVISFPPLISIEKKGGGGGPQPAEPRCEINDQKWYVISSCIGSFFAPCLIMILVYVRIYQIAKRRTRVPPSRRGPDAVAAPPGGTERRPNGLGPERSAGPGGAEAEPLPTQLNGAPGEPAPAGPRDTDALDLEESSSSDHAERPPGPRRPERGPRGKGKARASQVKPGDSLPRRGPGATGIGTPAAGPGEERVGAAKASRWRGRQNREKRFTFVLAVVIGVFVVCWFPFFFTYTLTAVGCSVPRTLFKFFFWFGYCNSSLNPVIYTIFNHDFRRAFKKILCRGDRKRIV

Compound: COc1ccccc1N1CCN(CC2CN=C3c4ccccc4N=C(SC)N32)CC1 (configuration not stated)
- Ki [1]: 1839 nM
- Inhibition [2]: < 50%
- Ki [3]: 449 nM

Compound: COc1ccccc1N1CCN(Cc2cn3c(O)nc4ccccc4c3n2)CC1
- Ki [4]: 6.53 nM

Compound: COc1ccccc1N1CCN(Cc2cnc3c4ccccc4nc(O)n23)CC1
- Ki [4]: 5.06 nM

Compound: COc1ccccc1N1CCN(C[C@@H]2CN=C3c4ccccc4NC(=O)N32)CC1
- inhibition [5]: < 50%

Compound: Oc1nc2ccccc2c2ncc(CN3CCN(c4ccccc4Cl)CC3)n12
- inhibition [6]: < 50%
- Ki [7]: 7.12 nM

Compound: COc1ccccc1N1CCN(CC2CN3C(=O)Nc4ccccc4C3=N2)CC1 (configuration not stated)
- inhibition [8]: < 50%
- Ki [9]: 2500 nM
- Ki [10]: 2200 nM
- Ki [11]: 961 nM
